The results in this text go back to ChEMBL document CHEMBL3421573, “Synthesis of new ent-labdane diterpene derivatives from andrographolide and evaluation on cytotoxic activities” (Bioorg Med Chem Lett, 2015).

Holding throughout (type): functional, cell-based
A short description of assay [1]: Cytotoxicity against human NTUB1 cells after 48 hrs by MTT assay. The following applies: NTUB1, 48 h. An outline of the steps: (§1)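 Samples dissolved in DMSO (0.1%); cis-platin included as positive control. IC50 taken as the drug concentration giving 50% growth inhibition, in µM.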
On the technique in general: Formazan colour is commonly taken as a measure of viable cells.

The test system of a further assay is MCF7. Put plainly: Cytotoxicity against human MCF7 cells after 48 hrs by MTT assay. An outline of the steps: as §1
The test system of another assay is MDA-MB-231. Put plainly: Cytotoxicity against human MDA-MB-231 cells after 48 hrs by MTT assay. In a few lines:
as §1

Assay [2] is described as follows: Cytotoxicity against human NP14 cells after 48 hrs by MTT assay. The following applies: NP14, 48 h. An outline of the steps: as §1
[3] abbreviates: Homo sapiens, MCF7, 48 h, read-out: IC50.
Setting [4] is: Homo sapiens, MDA-MB-231, 48 h, read-out: IC50.

Each structure is given as a SMILES string.

On to `C=C1CC[C@@H]2[C@](C)(CO)[C@H](O)CC[C@@]2(C)[C@@H]1C/C=C1/C(=O)OC[C@H]1O` [ANDROGRAPHOLIDE], for which the IC50 (as a rule, the concentration that inhibits the measured activity by half) in assay [1] is 32.5 µM; in the assay with MCF7 (setting [3]) it was 30.8 µM; with MDA-MB-231 (setting [4]), 16.6 µM; in assay [2] it was 21.2 µM.

As to `C[C@]1(CO)[C@H]2CCC(=O)[C@@H](CCc3ccoc3)[C@]2(C)CC[C@H]1O`, the IC50 was over 100 µM in assay [1], over 100 µM in the assay with MCF7 (setting [3]), 56.3 µM with MDA-MB-231 (setting [4]) and over 100 µM in assay [2].

As to `C=C1CC[C@@H]2[C@](C)(COC(=O)c3ccc([N+](=O)[O-])cc3)[C@H](O)CC[C@@]2(C)[C@@H]1CCc1ccoc1`, the half-inhibitory concentration (IC50) in assay [1] was found to be 23.8 µM; with MCF7 (setting [3]) it was 62.1 µM; with MDA-MB-231 (setting [4]) it was 37.5 µM; in assay [2] it was 80.9 µM.

For `C=C1CC[C@@H]2[C@](C)(COC(=O)COc3ccccc3)[C@H](O)CC[C@@]2(C)[C@@H]1CCc1ccoc1`, the IC50 is over 100 µM in assay [1], 36.8 µM in the assay on MCF7 (setting [3]), 35 µM with MDA-MB-231 (setting [4]) and 18.6 µM in assay [2].

Regarding `C=C1CC[C@@H]2[C@](C)(COC(c3ccccc3)(c3ccccc3)c3ccccc3)[C@H](OC(C)=O)CC[C@@]2(C)[C@@H]1CC(OC(C)=O)C1=CCOC1=O` (some centres undefined), the IC50 in assay [1] came to 8.45 µM; in the assay on MCF7 (setting [3]), 6.41 µM; in the assay on MDA-MB-231 (setting [4]) it was 6.37 µM; in assay [2], 14.3 µM.

Consider `C=C1CC[C@@H]2[C@](C)(CO)[C@H](O)CC[C@@]2(C)[C@@H]1CCc1ccoc1`, for which the IC50 in assay [1] is 39.8 µM; in the assay on MCF7 (setting [3]), 79.5 µM; in the assay with MDA-MB-231 (setting [4]) it was over 100 µM; in assay [2] it was 53.3 µM.

On to `C=C1CC[C@@H]2[C@](C)(COC(=O)CC)[C@H](OC(=O)CC)CC[C@@]2(C)[C@@H]1CCc1ccoc1`, for which the IC50 in assay [1] was 42.9 µM; in the assay on MCF7 (setting [3]), over 100 µM; in the assay with MDA-MB-231 (setting [4]), 40.4 µM; in assay [2], 94.2 µM.

On to `C=C1CC[C@@H]2[C@](C)(COC(=O)c3ccc(OC)cc3)[C@H](O)CC[C@@]2(C)[C@@H]1CCc1ccoc1`, for which the IC50 in assay [1] was determined as 26.3 µM; in the assay on MCF7 (setting [3]), 25.2 µM; in the assay on MDA-MB-231 (setting [4]), 28.6 µM; in assay [2] it was 40.4 µM.

`C=C1CC[C@@H]2[C@](C)(COC(=O)c3ccc([N+](=O)[O-])cc3)[C@H](OC(=O)c3ccc([N+](=O)[O-])cc3)CC[C@@]2(C)[C@@H]1CCc1ccoc1`: the half-inhibitory concentration (IC50) (in assay [1]; in the assay on MCF7 (setting [3]); in the assay with MDA-MB-231 (setting [4]); in assay [2]) was over 100 µM throughout.

For the compound `C=C1CC[C@H]2[C@@](C)(CCC(=O)[C@@]2(C)CO)[C@@H]1CCc1ccoc1`, the IC50 in assay [1] stood at 63.1 µM; in the assay with MCF7 (setting [3]), 87.3 µM; in the assay with MDA-MB-231 (setting [4]), 71.2 µM; in assay [2] it was 43.2 µM.

Take `C=C1CC[C@@H]2[C@](C)(COC(=O)C(Cl)Cl)[C@H](OC(=O)C(Cl)Cl)CC[C@@]2(C)[C@@H]1CCc1ccoc1`: the concentration for half-maximal inhibition (IC50) was found to be 11.2 µM in assay [1], 22.9 µM with MCF7 (setting [3]), 2.64 µM with MDA-MB-231 (setting [4]) and 4.42 µM in assay [2].

In the case of `C=C1CC[C@@H]2[C@](C)(COC(=O)CC)[C@H](OC(=O)CC)CC[C@@]2(C)[C@@H]1CC(OC(=O)CC)c1ccoc1` (some centres undefined), the IC50 in assay [1] was 89.7 µM; in the assay with MCF7 (setting [3]) it was over 100 µM; with MDA-MB-231 (setting [4]), over 100 µM; in assay [2] it was 43.1 µM.

With `C=C1CC[C@@H]2[C@](C)(CO)[C@H](O)CC[C@@]2(C)[C@@H]1CCC1=CCOC1=O` [DEOXYANDROGRAPHOLIDE], the IC50 in assay [1] is over 100 µM; with MCF7 (mcf7), “Not Active”; in the assay with MDA-MB-231 (mda-mb-231), “Not Active”; in assay [2] it was over 100 µM.

As for `C=C1CC[C@@H]2[C@](C)(CO)[C@H](O)CC[C@@]2(C)[C@@H]1CC(O)C1=CCOC1=O` (some centres undefined), the IC50 in assay [1] was 14.9 µM; with MCF7 (setting [3]), 78 µM; in the assay on MDA-MB-231 (setting [4]) it was 27.6 µM; in assay [2], 49.4 µM.

Take `C=C1[C@H](O)C[C@@H]2[C@](C)(COC(=O)CC)[C@H](OC(=O)CC)CC[C@@]2(C)[C@@H]1CCc1ccoc1`: the IC50 in assay [1] was found to be 29.6 µM; in the assay on MCF7 (setting [3]), 44 µM; in the assay with MDA-MB-231 (setting [4]) it was 40.9 µM; in assay [2] it was 27.7 µM.

Take `C=C1CC[C@@H]2[C@](C)(CO)[C@H](O)CC[C@@]2(C)[C@@H]1CC(O)c1ccoc1` (some centres undefined): the IC50 (in assay [1]; in the assay on MCF7 (setting [3]); with MDA-MB-231 (setting [4]); in assay [2]) was over 100 µM throughout.
